In ChEMBL document CHEMBL1143425, “Paradoxical growth effect of caspofungin observed on biofilms and planktonic cells of five different Candida species” (2007) one finds Activity and MIC data, which are given here for one compound.

Assay [1] has as its system Candida tropicalis. In words: Antimicrobial activity against Candida tropicalis BR-A18 grown as biofilm assessed as paradoxical growth after 48 hrs by XTT reduction assay. In kind it is functional, organism-based. In a few lines: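 Clinical isolates were grown overnight (18 h, 35°C, 120 rpm) in RPMI 1640 with MOPS, pH 7.0, then washed and set to ~1 × 10^7 cells/ml. Cells attached for 1.5 h at 37°C, 75 rpm, then biofilms grew 24 h. Caspofungin was given as doubling dilutions of 2–1,024 μg/ml for 48 h at 35°C, 75 rpm. Read-out was XTT-menadione in PBS, 1 h at 35°C in the dark, A490, cell-free blank subtracted. MIC was a 50% drop in activity versus drug-free; PG was >50% of control above MIC. Run in duplicate.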

In assay [2] the test system is Candida orthopsilosis. In words: Antimicrobial activity against Candida orthopsilosis BR-A35 grown as biofilm assessed as concentration producing paradoxical growth after 48 hrs by XTT reduction assay. In kind it is functional. In a few lines: (§1)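 Sabouraud-grown cells were shaken overnight (18 h, 120 rpm, 35°C) in RPMI 1640 with MOPS at pH 7.0, then washed and set at ~1 × 10^7 cells/ml. Attachment lasted 1.5 h at 37°C, and growth ran 24 h before challenge. Caspofungin was added in RPMI at 2–1,024 μg/ml (10 doublings) for 48 h at 35°C with shaking. XTT-menadione was read at 490 nm after 1 h at 35°C in the dark, with blank wells subtracted. MIC was taken as 50% reduction versus drug-free wells, and PG as >50% of control above MIC. Assays were run in duplicate.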
For orientation: Tetrazolium dyes change colour on reduction, which living cells bring about.

For assay [3], the system named is Candida metapsilosis. In words: Antimicrobial activity against Candida metapsilosis BR-A43 grown as biofilm assessed as concentration producing paradoxical growth after 48 hrs by XTT reduction assay. In kind it is functional. The essentials:
as §1

In assay [4] the test system is Candida orthopsilosis. In words: Antimicrobial activity against Candida orthopsilosis BR-A36 grown as biofilm after 48 hrs by XTT reduction assay. Type of assay: functional. Conditions: Lodderomyces orthopsilosis. In a few lines: (§2)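 Isolates were grown on Sabouraud agar (30°C, 24 h), then overnight in RPMI 1640 with MOPS, pH 7.0, at 35°C with shaking. Cells were washed and set to ~1 × 10^7 cells/ml, attached 1.5 h at 37°C, and grown 24 h. Biofilms were then exposed to caspofungin in 10 twofold dilutions (2–1,024 μg/ml) for 48 h at 35°C with shaking. Read-out was XTT-menadione, 1 h, 35°C, dark, A490, cell-free blank subtracted. MIC was the 50% drop in activity versus drug-free control. Tested in duplicate.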

The test system of assay [5] is Candida metapsilosis. In words: Antimicrobial activity against Candida metapsilosis BR-A44 grown as planktonic cell after 48 hrs by XTT reduction assay. The settings on record: Lodderomyces metapsilosis. Type of assay: functional. In a few lines: (§3)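 Planktonic cells were tested by CLSI M27-A2 broth microdilution with caspofungin in water, incubated 48 h. XTT-menadione was added to each well, plates were held 1 h at 35°C in the dark and centrifuged, and supernatant absorbance was read at 490 nm. MIC was defined as 50% decrease in metabolic activity versus drug-free control. PG was defined as ≥20% of control activity at concentrations above MIC.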

Assay [6] concerns Candida orthopsilosis. In words: Antimicrobial activity against Candida orthopsilosis BR-A34 grown as biofilm after 48 hrs by XTT reduction assay. In kind it is functional. Conditions: Lodderomyces orthopsilosis. In a few lines:
as §2

Assay [7] concerns Candida parapsilosis. In words: Antimicrobial activity against Candida parapsilosis BR-A26 grown as planktonic cell assessed as concentration producing paradoxical growth after 48 hrs by XTT reduction assay. In kind it is functional. The essentials:
(§4)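 Planktonic broth microdilution followed CLSI M27-A2, with caspofungin dissolved in water. After 48 h, XTT-menadione was added to each well and plates were incubated 1 h at 35°C in the dark. Cells were pelleted by centrifugation and the supernatant was read at 490 nm. MIC was the lowest concentration giving a 50% drop in metabolic activity versus the drug-free control. PG was ≥20% of drug-free activity above the MIC.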

The test system of assay [8] is Candida orthopsilosis. In words: Effect on morphology in Candida orthopsilosis grown as planktonic cells assessed as inhibition of hyphae and pseudohyphae at 64 ug/ml after 48 hrs. Type of assay: functional, organism-based. In a few lines: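 Cells were taken from caspofungin-containing and drug-free wells of the planktonic broth microdilution test after 48 h. They were examined by light microscopy at ×400.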

For assay [9], the system named is Candida tropicalis. In words: Effect on morphology in Candida tropicalis grown as biofilm assessed as inhibition of hyphae and pseudohyphae at 8 ug/ml after 48 hrs. Type of assay: functional, organism-based. The essentials:
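Overnight RPMI 1640 cultures (MOPS, pH 7.0) were washed and set to about 1 × 10^7 cells/ml, then attached to polystyrene wells for 1.5 h at 37°C at 75 rpm. After 24 h biofilm growth, wells were washed and given doubling caspofungin dilutions (2–1,024 μg/ml in RPMI) for 48 h at 35°C at 75 rpm. Biofilms were viewed in situ by inverted light microscopy at ×200 alongside drug-free wells.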

Assay [10] concerns Candida albicans. In words: Antimicrobial activity against Candida albicans BR-A2 grown as planktonic cell assessed as concentration producing paradoxical growth after 48 hrs by XTT reduction assay. In kind it is functional. The essentials:
as §3

Assay [11] concerns Candida orthopsilosis. In words: Antimicrobial activity against Candida orthopsilosis BR-A36 grown as planktonic cell assessed as paradoxical growth after 48 hrs by XTT reduction assay. Type of assay: functional, organism-based. The essentials:
as §3

Assay [12] deals with Candida albicans. In words: Antimicrobial activity against Candida albicans BR-A7 grown as planktonic cell assessed as paradoxical growth after 48 hrs by XTT reduction assay. Type of assay: functional, organism-based. In a few lines: as §3
The subject of assay [13] is Candida parapsilosis. In words: Antimicrobial activity against Candida parapsilosis BR-A28 grown as planktonic cell after 48 hrs by XTT reduction assay. The settings on record: Lodderomyces parapsilosis. In kind it is functional. In a few lines:
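Planktonic broth microdilution followed CLSI M27-A2, with caspofungin dissolved in water. After 48 h, XTT-menadione was added to the wells and plates were kept 1 h at 35°C in the dark. Plates were then centrifuged and supernatant A490 was read. MIC was the lowest concentration giving a 50% decrease in metabolic activity versus drug-free control. Paradoxical growth was defined as ≥20% of control activity above the MIC.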

Assay [14] deals with Candida metapsilosis. In words: Effect on morphology in Candida metapsilosis grown as biofilm assessed as rounding and clumping at 16 ug/ml after 48 hrs. Type of assay: functional, organism-based. In a few lines: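 Biofilms formed in RPMI 1640 wells were exposed to caspofungin for 48 h and compared with drug-free control wells. Wells were examined in the plate under an inverted light microscope at ×200 and photographed.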

Assay [15] has as its system Candida parapsilosis. In words: Antimicrobial activity against Candida parapsilosis BR-A25 grown as biofilm after 48 hrs by XTT reduction assay. The settings on record: Lodderomyces parapsilosis. Type of assay: functional. In a few lines: as §2
Assay [16] relates to Candida orthopsilosis. In words: Antimicrobial activity against Candida orthopsilosis BR-A33 grown as planktonic cell assessed as paradoxical growth after 48 hrs by XTT reduction assay. In kind it is functional, organism-based. In a few lines:
as §3

The test system of assay [17] is Candida parapsilosis. In words: Antimicrobial activity against Candida parapsilosis 22019 grown as planktonic cell assessed as paradoxical growth after 48 hrs by XTT reduction assay. Type of assay: functional. In a few lines:
as §4

The subject of assay [18] is Candida tropicalis. In words: Antimicrobial activity against Candida tropicalis BR-A8 grown as planktonic cell assessed as concentration producing paradoxical growth after 48 hrs by XTT reduction assay. Type of assay: functional. The essentials: as §4
For assay [19], the system named is Candida parapsilosis. In words: Antimicrobial activity against Candida parapsilosis BR-A27 grown as planktonic cell assessed as paradoxical growth after 48 hrs by XTT reduction assay. In kind it is functional, organism-based. In a few lines: as §4
Assay [20] has as its system Candida metapsilosis. In words: Antimicrobial activity against Candida metapsilosis BR-A42 grown as biofilm assessed as concentration producing paradoxical growth after 48 hrs by XTT reduction assay. Type of assay: functional. In a few lines: as §1
In assay [21] the test system is Candida orthopsilosis. In words: Antimicrobial activity against Candida orthopsilosis BR-A37 grown as biofilm after 48 hrs by XTT reduction assay. In kind it is functional. Conditions: Lodderomyces orthopsilosis. The essentials:
as §2

Assay [22] has as its system Candida metapsilosis. In words: Antimicrobial activity against Candida metapsilosis BR-A43 grown as planktonic cell after 48 hrs by XTT reduction assay. Conditions: Lodderomyces metapsilosis. Type of assay: functional. In a few lines: as §3
The subject of assay [23] is Candida metapsilosis. In words: Antimicrobial activity against Candida metapsilosis BR-A40 grown as biofilm after 48 hrs by XTT reduction assay. In kind it is functional. The settings on record: Lodderomyces metapsilosis. In a few lines: as §1

Converted amounts (≈) assume the structure as drawn. The source made the active and inactive calls.

Consider `CC[C@H](C)C[C@H](C)CCCCCCCCC(=O)N[C@H]1C[C@@H](O)[C@@H](NCCN)NC(=O)[C@@H]2[C@@H](O)CCN2C(=O)[C@H]([C@H](O)CCN)NC(=O)[C@H]([C@H](O)[C@@H](O)c2ccc(O)cc2)NC(=O)[C@@H]2C[C@@H](O)CN2C(=O)[C@H]([C@@H](C)O)NC1=O` [CASPOFUNGIN], for which the result in the assay with Candida tropicalis [1], in the assay on Candida orthopsilosis [8], in the assay on Candida tropicalis [9], in the assay with Candida albicans [12] and with Candida metapsilosis [14] was Active. The Activity with Candida orthopsilosis [2] stood at 16 µg/mL; with Candida metapsilosis [3], 16 µg/mL; in the assay with Candida parapsilosis [7] it was 16 µg/mL; in the assay on Candida albicans [10], 16 µg/mL; with Candida parapsilosis [17], 8 µg/mL; in the assay with Candida tropicalis [18], 8 µg/mL. The Activity with Candida metapsilosis [20] was determined as 32 µg/mL. Also, the MIC with Candida orthopsilosis [4], in the assay with Candida metapsilosis [5], with Candida orthopsilosis [6], against Candida parapsilosis [13], in the assay on Candida parapsilosis [15] and in the assay on Candida orthopsilosis [21] was 2 µg/mL (≈ 1.83 µM) each time. Besides, the MIC with Candida metapsilosis [22] and in the assay with Candida metapsilosis [23] was 2 µg/mL (≈ 1.83 µM) throughout. Moreover, the outcome in the assay with Candida orthopsilosis [11], in the assay on Candida orthopsilosis [16] and in the assay with Candida parapsilosis [19] was inactive.
